Test results published in ChEMBL document CHEMBL1128245, “Dual-acting thromboxane receptor antagonist/synthase inhibitors: synthesis and biological properties of [2-substituted-4-(3-pyridyl)-1,3-dioxan-5-yl] alkenoic acids” (J Med Chem, 1995).

Legend:
[1] = tested on: Canis familiaris; assay: Ex vivo TXA2 ([…]) antagonist activity was determined for U-46,619 induced aggregation (dose ratio) after 24 hr of oral dosing (10 mg/kg) in the dog; assay type: functional, Canis lupus familiaris
Summary of the method: (§1)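 Dogs (n = 4) dosed orally, blood sampled at 2, 5, 8 and 24 h. Platelet-rich plasma aggregated with U46619 plus a predetermined threshold ADP concentration (about 0.4–1.2 × 10^-6 M), compared before vs after dosing to give a U46619 dose ratio. ">" marks the maximum achievable ratio at top U46619 (1 × 10^-4 M).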

[2] = tested on: Canis familiaris; assay: Ex vivo TXA2 ([…]) antagonist activity was determined for U-46,619 induced aggregation (dose ratio) after 8 hr of oral dosing (1 mg/kg) in the dog; assay type: functional, Canis lupus familiaris; summary of the method: as §1
[3] = tested on: Rattus norvegicus; assay: Ex vivo […] (TXA2 synthase) inhibitory activity after 1 hr of oral dosing (5 mg/kg) in the rat; assay type: functional
Summary of the method: (§2)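 Rats (n = 6) gavaged, anesthetized, aortic blood taken at 1, 3 or 5 h after dosing. A blood aliquot was challenged with collagen and TXB2 measured by radioimmunoassay; expressed as % inhibition of TXA2 synthase (±SEM).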

[4] = tested on: Rattus norvegicus; assay: Ex vivo […] (TXA2 synthase) inhibitory activity after 3 hr of oral dosing (1 mg/kg) in the rat; assay type: functional; summary of the method: as §2
[5] = tested on: Rattus norvegicus; assay: Ex vivo […] (TXA2 synthase) inhibitory activity after 1 hr of oral dosing (10 mg/kg) in the rat; assay type: functional; summary of the method: as §2
[6] = tested on: Rattus norvegicus; assay: Ex vivo […] (TXA2 synthase) inhibitory activity after 1 hr of oral dosing (1 mg/kg) in the rat; assay type: functional; summary of the method: as §2
[7] = tested on: Rattus norvegicus; assay: Ex vivo TXA2 ([…]) antagonist activity was determined for U-46,619 induced aggregation (dose ratio) after 5 hr of oral dosing (5 mg/kg) in the rat; assay type: functional
Summary of the method: (§3)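 Conscious rats (n = 6) dosed by oral gavage, then anesthetized and bled from the abdominal aorta at 1, 3 or 5 h. Platelet-rich plasma aggregated with U46619 before and after dosing to give a U46619 dose ratio. ">" values mark the maximum dose ratio achievable at the top U46619 concentration (1 × 10^-4 M).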

[8] = tested on: Rattus norvegicus; assay: Ex vivo TXA2 ([…]) antagonist activity was determined for U-46,619 induced aggregation (dose ratio) after 1 hr of oral dosing (10 mg/kg) in the rat; assay type: functional; summary of the method: as §3
[9] = tested on: Rattus norvegicus; assay: Ex vivo TXA2 ([…]) antagonist activity was determined for U-46,619 induced aggregation (dose ratio) after 3 hr of oral dosing (1 mg/kg) in the rat; assay type: functional; summary of the method: as §3
[10] = tested on: Rattus norvegicus; assay: Ex vivo TXA2 ([…]) antagonist activity was determined for U-46,619 induced aggregation (dose ratio) after 3 hr of oral dosing (5 mg/kg) in the rat; assay type: functional; summary of the method: as §3
[11] = tested on: Rattus norvegicus; assay: Ex vivo TXA2 ([…]) antagonist activity was determined for U-46,619 induced aggregation (dose ratio) after 5 hr of oral dosing (1 mg/kg) in the rat; assay type: functional; summary of the method: as §3
[12] = tested on: Rattus norvegicus; assay: Ex vivo TXA2 ([…]) antagonist activity was determined for U-46,619 induced aggregation (dose ratio) after 3 hr of oral dosing (3 mg/kg) in the rat; assay type: functional; summary of the method: as §3
[13] = target: T1, Prostacyclin synthase (Homo sapiens, UniProt Q16647); assay: In vitro inhibition of Prostaglandin I2 synthase in cultured human endothelial cells
T1 sequence (Q16647 whole entry): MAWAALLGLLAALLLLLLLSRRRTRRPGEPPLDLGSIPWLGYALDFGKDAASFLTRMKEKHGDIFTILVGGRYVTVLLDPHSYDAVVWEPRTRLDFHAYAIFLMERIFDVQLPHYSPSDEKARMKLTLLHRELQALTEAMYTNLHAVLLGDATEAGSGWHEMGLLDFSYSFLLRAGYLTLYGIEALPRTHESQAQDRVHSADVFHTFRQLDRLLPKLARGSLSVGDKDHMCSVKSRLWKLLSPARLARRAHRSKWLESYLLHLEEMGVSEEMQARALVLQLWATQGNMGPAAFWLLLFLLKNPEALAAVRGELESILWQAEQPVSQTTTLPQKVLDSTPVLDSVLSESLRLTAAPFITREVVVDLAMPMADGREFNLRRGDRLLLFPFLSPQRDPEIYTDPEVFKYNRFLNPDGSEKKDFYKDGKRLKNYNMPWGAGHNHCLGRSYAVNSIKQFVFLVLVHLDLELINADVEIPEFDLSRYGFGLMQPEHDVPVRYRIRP

Work on `Cc1ccc(OC(C)(C)C2OCC(C/C=C\CCC(=O)O)C(c3cccnc3)O2)c([N+](=O)[O-])c1` (stereo in doubt; 7x) yielded an Antagonist activity [1] of over 522, an Antagonist activity [2] of over 506 and an Inhibition [3] of 92.9%. For the same compound, the Inhibition [4] was 38.8%, the Inhibition [5] was 95.6% and the Inhibition [6] was 61.8%. It also gave an Antagonist activity [7] of over 47, an Antagonist activity [8] of over 113 and an Antagonist activity [9] of over 27. The Antagonist activity [10] was over 59, the Antagonist activity [11] was over 9 and the Antagonist activity [12] was over 23. The IC50 [13] was 28 µM.
